What follows are compounds tested on CCRF-CEM (assay: Anticancer activity against human CCRF-CEM cells assessed as cell growth at 10^-5 M after 48 hrs by SRB assay). Settings: read-out: Activity.
Format: functional
In short: (§1)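 NCI-60 single-dose screen at one concentration. Cells grown in RPMI 1640 with 5% FBS and 2 mM L-glutamine, plated at 5000–40,000 cells/well, and pre-incubated 24 h at 37 °C in 5% CO2 before DMSO-dissolved drug was added. Cells fixed with TCA, SRB-stained, absorbance read at 515 nm. Percent growth calculated against time-zero and untreated control plates.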

**Q.** For `O=C(NCCNc1nccc(-c2c(-c3cccc(O)c3)nc3sccn23)n1)c1cc(C(F)(F)F)cc(C(F)(F)F)c1`, which growth at 10 µM is on record?
**A.** The growth at 10 µM was 84.7%.

The compounds below were run on RPMI-8226 (assay: Anticancer activity against human RPMI8226 cells assessed as cell growth at 10^-5 M after 48 hrs by SRB assay). Settings: RPMI-8226, 48 h, read-out: Activity.
Format: functional

**Q.** `O=C(NCCNc1nccc(-c2c(-c3cccc(O)c3)nc3sccn23)n1)c1cc(C(F)(F)F)cc(C(F)(F)F)c1` was tested. Which growth at 10 µM did it give?
**A.** Its growth at 10 µM is 91%.

These compounds were tested on EKVX (assay: Anticancer activity against human EKVX cells assessed as cell growth at 10^-5 M after 48 hrs by SRB assay). Settings: read-out: Activity.
Format: functional
In short: as §1

**Q.** With `O=C(NCCNc1nccc(-c2c(-c3cccc(O)c3)nc3sccn23)n1)c1cc(C(F)(F)F)cc(C(F)(F)F)c1` as the compound, how does the growth at 10 µM read?
**A.** The growth at 10 µM was 103%.

Each compound was assayed on HOP-62 (assay: Anticancer activity against human HOP62 cells assessed as cell growth at 10^-5 M after 48 hrs by SRB assay). Settings: HOP-62, 48 h, read-out: Activity.
Format: functional
In short: as §1

**Q.** `O=C(NCCNc1nccc(-c2c(-c3cccc(O)c3)nc3sccn23)n1)c1cc(C(F)(F)F)cc(C(F)(F)F)c1` was tested. Which growth at 10 µM did it give?
**A.** The growth at 10 µM was 118%.

These compounds were tested on HOP-92 (assay: Anticancer activity against human HOP92 cells assessed as cell growth at 10^-5 M after 48 hrs by SRB assay). Settings: HOP-92, 48 h, read-out: Activity.
Format: functional
In short: as §1

**Q.** How did the growth at 10 µM turn out when `O=C(NCCNc1nccc(-c2c(-c3cccc(O)c3)nc3sccn23)n1)c1cc(C(F)(F)F)cc(C(F)(F)F)c1` was run?
**A.** Its growth at 10 µM is 77.1%.

These compounds were tested on NCI-H226 (assay: Anticancer activity against human NCI-H226 cells assessed as cell growth at 10^-5 M after 48 hrs by SRB assay). Settings: NCI-H226, 48 h, read-out: Activity.
Format: functional

**Q.** Which growth at 10 µM does the source give for `O=C(NCCNc1nccc(-c2c(-c3cccc(O)c3)nc3sccn23)n1)c1cc(C(F)(F)F)cc(C(F)(F)F)c1` here?
**A.** Its growth at 10 µM is 116%.

What follows are compounds tested on NCI-H23 (assay: Anticancer activity against human NCI-H23 cells assessed as cell growth at 10^-5 M after 48 hrs by SRB assay). Settings: NCI-H23, 48 h, read-out: Activity.
Format: functional

**Q.** For `O=C(NCCNc1nccc(-c2c(-c3cccc(O)c3)nc3sccn23)n1)c1cc(C(F)(F)F)cc(C(F)(F)F)c1`, which growth at 10 µM is on record?
**A.** Its growth at 10 µM is 119%.

The compounds below were run on NCI-H322M (assay: Anticancer activity against human NCI-H322M cells assessed as cell growth at 10^-5 M after 48 hrs by SRB assay). Settings: read-out: Activity.
Format: functional

**Q.** `O=C(NCCNc1nccc(-c2c(-c3cccc(O)c3)nc3sccn23)n1)c1cc(C(F)(F)F)cc(C(F)(F)F)c1` was tested. Which growth at 10 µM did it give?
**A.** The growth at 10 µM was 122%.

What follows are compounds tested on NCI-H522 (assay: Anticancer activity against human NCI-H522 cells assessed as cell growth at 10^-5 M after 48 hrs by SRB assay). Settings: NCI-H522, 48 h, read-out: Activity.
Format: functional

**Q.** `O=C(NCCNc1nccc(-c2c(-c3cccc(O)c3)nc3sccn23)n1)c1cc(C(F)(F)F)cc(C(F)(F)F)c1` was tested. Which growth at 10 µM did it give?
**A.** Its growth at 10 µM is 97.6%.

What follows are compounds tested on HCT-116 (assay: Anticancer activity against human HCT116 cells assessed as cell growth at 10^-5 M after 48 hrs by SRB assay). Settings: HCT-116, 48 h, read-out: Activity.
Format: functional
In short: as §1

**Q.** Which growth at 10 µM does the source give for `O=C(NCCNc1nccc(-c2c(-c3cccc(O)c3)nc3sccn23)n1)c1cc(C(F)(F)F)cc(C(F)(F)F)c1` here?
**A.** The growth at 10 µM was 102%.

The compounds below were run on HCT-15 (assay: Anticancer activity against human HCT15 cells assessed as cell growth at 10^-5 M after 48 hrs by SRB assay). Settings: HCT-15, 48 h, read-out: Activity.
Format: functional
In short: as §1

**Q.** Which growth at 10 µM does the source give for `O=C(NCCNc1nccc(-c2c(-c3cccc(O)c3)nc3sccn23)n1)c1cc(C(F)(F)F)cc(C(F)(F)F)c1` here?
**A.** Its growth at 10 µM is 96.6%.

What follows are compounds tested on HT-29 (assay: Anticancer activity against human HT-29 cells assessed as cell growth at 10^-5 M after 48 hrs by SRB assay). Settings: HT-29, 48 h, read-out: Activity.
Format: functional
In short: as §1

**Q.** For `O=C(NCCNc1nccc(-c2c(-c3cccc(O)c3)nc3sccn23)n1)c1cc(C(F)(F)F)cc(C(F)(F)F)c1`, which growth at 10 µM is on record?
**A.** The growth at 10 µM was 63.1%.

These compounds were tested on KM12 (assay: Anticancer activity against human KM12 cells assessed as cell growth at 10^-5 M after 48 hrs by SRB assay). Settings: KM12, 48 h, read-out: Activity.
Format: functional
In short: as §1

**Q.** Which growth at 10 µM does the source give for `O=C(NCCNc1nccc(-c2c(-c3cccc(O)c3)nc3sccn23)n1)c1cc(C(F)(F)F)cc(C(F)(F)F)c1` here?
**A.** Its growth at 10 µM is 103%.

What follows are compounds tested on SF-268 (assay: Anticancer activity against human SF268 cells assessed as cell growth at 10^-5 M after 48 hrs by SRB assay). Settings: SF-268, 48 h, read-out: Activity.
Format: functional

**Q.** For `O=C(NCCNc1nccc(-c2c(-c3cccc(O)c3)nc3sccn23)n1)c1cc(C(F)(F)F)cc(C(F)(F)F)c1`, which growth at 10 µM is on record?
**A.** Its growth at 10 µM is 105%.

These compounds were tested on SF-539 (assay: Anticancer activity against human SF539 cells assessed as cell growth at 10^-5 M after 48 hrs by SRB assay). Settings: SF-539, 48 h, read-out: Activity.
Format: functional

**Q.** With `O=C(NCCNc1nccc(-c2c(-c3cccc(O)c3)nc3sccn23)n1)c1cc(C(F)(F)F)cc(C(F)(F)F)c1` as the compound, how does the growth at 10 µM read?
**A.** Its growth at 10 µM is 113%.

The compounds below were run on SNB-75 (assay: Anticancer activity against human SNB75 cells assessed as cell growth at 10^-5 M after 48 hrs by SRB assay). Settings: SNB-75, 48 h, read-out: Activity.
Format: functional
In short: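 NCI-60 single-dose screen: cells in RPMI 1640 with 5% FBS and 2 mM L-glutamine, plated at 5000–40,000 cells/well by doubling time, and preincubated 24 h at 37 °C. Compound given at one concentration from DMSO stock. Cells TCA-fixed and SRB-stained, absorbance at 515 nm. Percent growth relative to time-zero and untreated controls; inhibition % = 100 − growth %.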

**Q.** How did the growth at 10 µM turn out when `O=C(NCCNc1nccc(-c2c(-c3cccc(O)c3)nc3sccn23)n1)c1cc(C(F)(F)F)cc(C(F)(F)F)c1` was run?
**A.** Its growth at 10 µM is 87.7%.

From ChEMBL document CHEMBL1914423, “New imidazo[2,1-b]thiazole derivatives: synthesis, in vitro anticancer evaluation, and in silico studies” (Eur J Med Chem, 2011)
